Measured values: publication PMC5908721 (Journal of medicinal chemistry, 2018)
One block for each compound: values may come before it.

Columns and labels:
HDAC1 [1] = target: T1, HDAC1 (Homo sapiens, UniProt Q13547); assay: In vitro HDACs inhibition fluorescence assay, HDAC1; assay type: biochemical; settings: preincubation 15, 30, 60, 90 min
In short: (§1)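 Recombinant HDAC enzyme is preincubated with serial test-compound concentrations at 30 °C for 15, 30, 60 or 90 min. Boc-Lys(acetyl)-AMC is added for 2 h at 30 °C. The reaction is stopped with a trypsin/trichostatin A developer, and fluorescence is read after 30 min (ex 360/em 460 nm). Inhibition is taken relative to control wells, and IC50 comes from a variable-slope log(inhibitor)–normalized response fit.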

HDAC2 [2] = target: T2, HDAC2 (Homo sapiens, UniProt Q92769); assay: In vitro HDACs inhibition fluorescence assay, HDAC2; assay type: biochemical; settings: preincubation 15, 30, 60, 90 min
T2 sequence (Q92769 whole entry): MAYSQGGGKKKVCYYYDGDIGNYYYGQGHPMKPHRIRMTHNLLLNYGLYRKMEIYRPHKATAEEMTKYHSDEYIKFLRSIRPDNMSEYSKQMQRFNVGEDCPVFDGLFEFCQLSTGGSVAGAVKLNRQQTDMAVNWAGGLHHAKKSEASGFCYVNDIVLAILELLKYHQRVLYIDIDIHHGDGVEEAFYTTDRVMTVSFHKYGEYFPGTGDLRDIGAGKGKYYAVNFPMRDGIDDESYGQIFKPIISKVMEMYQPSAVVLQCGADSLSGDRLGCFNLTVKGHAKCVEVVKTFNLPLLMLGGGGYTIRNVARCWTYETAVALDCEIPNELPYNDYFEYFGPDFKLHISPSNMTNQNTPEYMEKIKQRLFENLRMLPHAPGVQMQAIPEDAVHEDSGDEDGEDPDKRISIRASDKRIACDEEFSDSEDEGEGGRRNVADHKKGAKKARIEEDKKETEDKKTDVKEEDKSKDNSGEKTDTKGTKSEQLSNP
In short: as §1

HDAC3 [3] = target: T3, HDAC3 (Homo sapiens, UniProt O15379); assay: In vitro HDACs inhibition fluorescence assay, HDAC3; assay type: biochemical; settings: preincubation 15, 30, 60, 90 min
T3 sequence (O15379 whole entry): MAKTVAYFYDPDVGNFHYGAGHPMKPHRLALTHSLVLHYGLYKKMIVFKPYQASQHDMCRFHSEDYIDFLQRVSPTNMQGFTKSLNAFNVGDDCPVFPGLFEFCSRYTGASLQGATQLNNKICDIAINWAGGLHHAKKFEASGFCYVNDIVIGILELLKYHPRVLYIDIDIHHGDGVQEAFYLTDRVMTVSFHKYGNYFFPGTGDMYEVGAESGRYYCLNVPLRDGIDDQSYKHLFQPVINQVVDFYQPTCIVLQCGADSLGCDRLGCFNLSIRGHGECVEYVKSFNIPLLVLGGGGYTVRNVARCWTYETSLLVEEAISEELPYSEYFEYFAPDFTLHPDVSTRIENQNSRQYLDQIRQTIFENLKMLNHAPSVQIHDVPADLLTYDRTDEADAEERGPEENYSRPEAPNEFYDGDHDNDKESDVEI
T3 sequence (Q9Y618 395-489 partner limits assumed): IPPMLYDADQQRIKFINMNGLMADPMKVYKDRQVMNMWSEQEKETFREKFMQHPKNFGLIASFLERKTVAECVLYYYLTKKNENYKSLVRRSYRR

HDAC1 [4] = target: T1, HDAC1; assay: Recombinant HDAC Vmax study; assay type: biochemical; settings: 2 h preincubation
HDAC2 [5] = target: T2, HDAC2; assay: Recombinant HDAC Vmax study; assay type: biochemical; settings: 2 h preincubation
In short: (§2)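 Recombinant human HDAC is incubated with inhibitor dilutions in HDAC buffer for 2 h at 30 °C. Serially diluted Boc-Lys(acetyl)-AMC is then added. After 2 h, the reaction is quenched with trypsin (5 mg/mL) plus 1 μM TSA solution, and fluorescence is read at 360/460 nm. Vmax and Km come from a Michaelis–Menten fit, and Lineweaver–Burk double-reciprocal plots are derived from them.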

HDAC3 [6] = target: T3, HDAC3; assay: Recombinant HDAC Vmax study; assay type: biochemical; settings: 2 h preincubation
In short: as §2

MV4-11 cells [7] = assay: MV4-11 EC50 analysis / cell viability; assay type: cell-based
PC-3 cells [8] = assay: PC-3 EC50 analysis / cell viability; assay type: cell-based; settings: 24 and 48 h
MMP-2/MMP-9 = MMP-2/MMP-9 inhibitory activity; assay type: biochemical; settings: read-out: MMP-2/MMP-9, no inhibition at concentrations up to
In short: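 Gelatinase (MMP-2/MMP-9) fluorogenic kit assay. Test compound is added as a 100 μM solution (before mixing), alongside a 40 μM reference MMP inhibitor. Enzyme diluted in activation buffer is added for 10–15 min, then substrate. The mix is incubated at 37 °C for 2 h, and fluorescence is read at ex 320/em 405 nm.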

APN/CD13 = target: T4, APN/CD13 (Sus scrofa, UniProt P15145); assay: CD13 inhibition assay; assay type: biochemical, porcine
T4 sequence (P15145 1-963): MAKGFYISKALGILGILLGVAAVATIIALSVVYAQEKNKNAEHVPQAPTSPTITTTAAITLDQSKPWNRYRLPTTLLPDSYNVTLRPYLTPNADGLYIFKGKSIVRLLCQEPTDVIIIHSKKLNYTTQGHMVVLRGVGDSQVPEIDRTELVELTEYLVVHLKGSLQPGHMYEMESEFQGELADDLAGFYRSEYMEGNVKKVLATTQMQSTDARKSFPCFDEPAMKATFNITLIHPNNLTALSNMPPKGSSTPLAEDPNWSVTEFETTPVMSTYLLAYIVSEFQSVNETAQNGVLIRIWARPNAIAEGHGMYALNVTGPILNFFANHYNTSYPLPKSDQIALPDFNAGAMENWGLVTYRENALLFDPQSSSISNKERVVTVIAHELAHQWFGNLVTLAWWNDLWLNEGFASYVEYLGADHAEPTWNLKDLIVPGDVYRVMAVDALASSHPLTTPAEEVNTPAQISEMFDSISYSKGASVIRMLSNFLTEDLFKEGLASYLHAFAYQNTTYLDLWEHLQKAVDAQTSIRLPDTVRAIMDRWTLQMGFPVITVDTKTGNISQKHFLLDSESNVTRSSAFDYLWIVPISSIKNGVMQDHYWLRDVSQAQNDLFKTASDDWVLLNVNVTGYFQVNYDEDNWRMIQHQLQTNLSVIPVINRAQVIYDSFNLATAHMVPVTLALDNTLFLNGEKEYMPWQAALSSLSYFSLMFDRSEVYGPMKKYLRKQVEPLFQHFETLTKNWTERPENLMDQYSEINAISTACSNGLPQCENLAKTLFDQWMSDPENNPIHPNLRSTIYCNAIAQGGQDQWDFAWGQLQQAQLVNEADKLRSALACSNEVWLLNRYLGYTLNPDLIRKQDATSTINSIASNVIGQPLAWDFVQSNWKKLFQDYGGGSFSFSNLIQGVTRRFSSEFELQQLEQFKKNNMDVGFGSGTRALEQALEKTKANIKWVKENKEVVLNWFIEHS
In short: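 Porcine kidney microsomal aminopeptidase (CD13) is added to test compound at various concentrations. After 5 min, L-leucine-p-nitroanilide substrate is added, and the mix is incubated at 37 °C for 30 min. Absorbance is then read at 405 nm.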

MV4-11 cells [9] = assay: Western blot analysis in MV4-11 cells; assay type: cell-based; settings: for Level of HDAC6: ≥0.5 μM 13e or 5 μM SAHA
In short: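 MV4-11 cells (1,500,000/well) are grown 12 h, then treated with test compound, mainly for 24 h (0.25–2 μM; 5 μM SAHA as reference). For p53, 0.5 μM is given for 6 or 12 h, and bortezomib is co-treated for 6 h. Cells are lysed in RIPA, sonicated, centrifuged, BCA-normalized, and run on 4–12% Bis-Tris gels. Blots are probed overnight at 4 °C with primary antibodies (1/1000), with actin as loading control (n ≥ 2).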

PC-3 cells [10] = assay: Western blot analysis in PC-3 cells; assay type: cell-based; settings: PC-3, 24 h
In short: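 PC-3 cells (300,000 per well, six-well) grown 12 h, then given test compound at 1 and 2 μM for 24 h; 5 μM reference HDAC inhibitor as positive control. RIPA lysates were sonicated, cleared at 4 °C, and BCA-normalised. Proteins were separated on 4–12% Bis-Tris gels in MES buffer. Primary antibodies were used at 1/1000 overnight at 4 °C, with actin as loading control. Representative of n ≥ 2 experiments.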

MV4-11 cells [11] = assay: Cell cycle analysis in MV4-11 cells; assay type: cell-based; settings: MV4-11, 24 h
In short: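 MV4-11 cells plated at 1,500,000 per well in six-well plates, grown 12 h, then exposed to test compound for 24 h. Cells were PBS-washed, fixed overnight at 4 °C in cold 75% ethanol, and washed twice in cold PBS. They were RNase A-treated at 37 °C for 30 min, stained with 50 μg/mL propidium iodide (30 min, 4 °C), and analysed by flow cytometry. Representative of n ≥ 2 experiments.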

PC-3 cells [12] = assay: Cell cycle analysis in PC-3 cells; assay type: cell-based; settings: PC-3, 24 h
In short: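 PC-3 cells (300,000/well) are grown 12 h, then treated with test compound at various concentrations for 24 h. Cells are harvested, PBS-washed, fixed overnight in 75% cold ethanol at 4 °C, and washed in cold PBS. They are then treated with RNase A at 37 °C for 30 min and stained with propidium iodide (50 μg/mL in PBS) for 30 min at 4 °C. DNA content is read by flow cytometry (n ≥ 2).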

PC-3 cells [13] = assay: PC-3 cell morphology, phase-contrast light microscope; assay type: cell-based; settings: 48 h
In short: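 PC-3 cells in culture flasks are exposed for 48 h to 2 or 10 μM test compound or DMSO vehicle. Cell morphology and attachment are then examined by phase-contrast light microscopy (n ≥ 2).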

[14] = clinical use; cited from earlier work

T1 sequence (Q13547 whole entry): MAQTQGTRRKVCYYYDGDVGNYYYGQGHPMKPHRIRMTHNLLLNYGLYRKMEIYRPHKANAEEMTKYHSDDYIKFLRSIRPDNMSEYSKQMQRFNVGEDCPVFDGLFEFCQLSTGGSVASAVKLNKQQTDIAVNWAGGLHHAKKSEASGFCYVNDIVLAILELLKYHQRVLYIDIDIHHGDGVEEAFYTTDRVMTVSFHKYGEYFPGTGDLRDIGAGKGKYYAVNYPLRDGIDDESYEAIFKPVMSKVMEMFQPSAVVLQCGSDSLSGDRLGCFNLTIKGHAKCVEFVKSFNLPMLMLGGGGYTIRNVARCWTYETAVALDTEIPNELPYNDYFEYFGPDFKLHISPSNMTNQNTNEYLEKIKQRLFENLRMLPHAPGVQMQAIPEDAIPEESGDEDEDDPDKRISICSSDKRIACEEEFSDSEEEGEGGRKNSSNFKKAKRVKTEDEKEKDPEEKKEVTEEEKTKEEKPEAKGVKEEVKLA

SMILES: COc1ccc(C(=O)N[C@@H](Cc2c[nH]c3ccccc23)C(=O)NCc2ccc(C(=O)Nc3ccccc3N)cc2)cc1 [Compound 11a, (S)-4-((3-(1H-indol-3-yl)-2-(4-methoxybenzamido)propanamido)-methyl)-N-(2-aminophenyl)benzamide, reference compound]
Time dependence of HDAC1 inhibition (HDAC1 [1]): time-dependent inhibition
Time dependence of HDAC2 inhibition (HDAC2 [2]): time-dependent inhibition
Time dependence of HDAC3 inhibition (HDAC3 [3]): time-dependent inhibition
Type of inhibition of HDAC1 (Lineweaver-Burke analysis) (HDAC1 [4]): competitive inhibition
Type of inhibition of HDAC2 (Lineweaver-Burke analysis) (HDAC2 [5]): mixed-type inhibition
Type of inhibition of HDAC3 (Lineweaver-Burke analysis) (HDAC3 [6]): mixed-type inhibition

SMILES: O=C(CCCCCCC(=O)Nc1ccccc1)NO [SAHA, vorinostat, reference compound]
Level of HDAC6 (MV4-11 cells [9]; MV4-11, 24 h): nearly absent

SMILES: CC(C)C[C@H](NC(=O)[C@H](Cc1ccccc1)NC(=O)c1cnccn1)B(O)O [bortezomib, reference compound]
Effect on p53 degradation upon hydrazide HDAC inhibitor treatment (MV4-11 cells [9]; MV4-11, 6 h treatment): blocks this degradation

SMILES: NNC(=O)c1ccncc1 [isoniazid]
Rate of hepatotoxicity [14]: 0.5–2%
Rate of lethal hepatotoxicity [14]: 1/25000

The next lines start with results.

Time dependence of HDAC1 inhibition (HDAC1 [1]): time-dependent inhibition
Time dependence of HDAC2 inhibition (HDAC2 [2]): time-dependent inhibition
Time dependence of HDAC3 inhibition (HDAC3 [3]): time-dependent inhibition
Type of inhibition of HDAC1 (Lineweaver-Burke analysis) (HDAC1 [4]): mixed inhibition
Type of inhibition of HDAC2 (Lineweaver-Burke analysis) (HDAC2 [5]): mixed inhibition
Type of inhibition of HDAC3 (Lineweaver-Burke analysis) (HDAC3 [6]): mixed inhibition
SMILES: CCCNNC(=O)c1ccc(CNC(=O)[C@H](Cc2c[nH]c3ccccc23)NC(=O)c2ccc(OC)cc2)cc1 [Compound 13b, (S)-N-(3-(1H-Indol-3-yl)-1-oxo-1-((4-(2-propylhydrazine-1-carbonyl)benzyl)amino)propan-2-yl)-4-methoxybenzamide]

IC50 (MMP-2/MMP-9): > 50 µM
IC50 (APN/CD13): > 50 µM
SMILES: CCCNNC(=O)c1ccc(NC(=O)[C@H](Cc2c[nH]c3ccccc23)NC(=O)c2ccc(OC)cc2)cc1 [Compound 13e, (S)-N-(3-(1H-Indol-3-yl)-1-oxo-1-((4-(2-propylhydrazine-1-carbonyl)phenyl)amino)propan-2-yl)-4-methoxybenzamide]
Viable MV4-11 cell population over time (resorufin fluorescence) (MV4-11 cells [7]; 10 and 2 μM, 24 and 48 h): decreased with time
MV4-11 cell death (MV4-11 cells [7]; 48 h treatment at high concentration): almost all MV4-11 cells were dead
MV4-11 antiproliferative activity, times higher than 13b (MV4-11 cells [7]; vs 13b): 4.1 times
Viable PC-3 cell population over time (resorufin fluorescence) (PC-3 cells [8]; 2 μM): slightly increased
Viable PC-3 cell population over time (resorufin fluorescence) (PC-3 cells [8]; 10 μM): remained unchanged
Treatment time required for HDAC6 repression (MV4-11 cells [9]; MV4-11): more than 12 h
Time to degradation of p53 (MV4-11 cells [9]; MV4-11, 0.5 μM): ≤ 6 h
HDAC1 level (MV4-11 cells [9]; MV4-11, 24 h): did not induce down-regulation of class I HDAC1
Level of acetyl-tubulin (MV4-11 cells [9]; MV4-11, 24 h): increased
Level of acetylated histone H3 (MV4-11 cells [9]; MV4-11, 24 h, 0.25-2 μM): markedly increase
Level of acetylated histone H4 (MV4-11 cells [9]; MV4-11, 24 h, 0.25-2 μM): markedly increase
Cleavage of pro-caspase3 / PARP (apoptosis) (MV4-11 cells [9]; MV4-11, 24 h, 1 and 2 μM): caused the cleavage of inactive pro-caspase3
Level of HDAC6 (MV4-11 cells [9]; MV4-11, 24 h): nearly absent
HDAC1 level (PC-3 cells [10]): did not induce down-regulation of class I HDAC1
Cleavage of pro-caspase3 / PARP (apoptosis) (PC-3 cells [10]; 1 and 2 μM): no observed cleavage of pro-caspase3 or PARP
HDAC6 level and acetylated tubulin level (PC-3 cells [10]; 1 and 2 μM): did not induce down-regulation of HDAC6 nor increase the level of acetylated tubulin
Cell cycle effect (MV4-11 cells [11]): induced G1/S and sub-G1 cell cycle arrest
Cell cycle effect (PC-3 cells [12]): triggered G2/M arrest
PC-3 cell morphology (PC-3 cells [13]; 2 μM): did not obviously affect cell morphology
PC-3 cell morphology (PC-3 cells [13]; 10 μM): cells were still alive and attached to the culture flask
